ChEMBL document CHEMBL3085739, “Design, synthesis, and biological evaluation of 2-oxo-3,4-dihydropyrimido[4,5-d]pyrimidinyl derivatives as new irreversible epidermal growth factor receptor inhibitors with improved pharmacokinetic properties” (J Med Chem, 2013)
Values after ≈ are worked out from the molar mass of the structure shown. Active and inactive are the calls of the source. The calls are words filed in the database; no cut-off is given here.

Tests used:
[1] = target: Epidermal growth factor receptor (Homo sapiens, UniProt P00533, L858R); assay: Inhibition of EGFR L858R mutant (unknown origin); assay type: protein assay
[2] = Antiproliferative activity against human 95-D cells expressing wild-type EGFR after 72 hrs by MTS assay; assay type: cell-based
How it was run: (§1)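 MTS proliferation assay: cells exposed to compound for 72 h at six concentrations (0.1 nM to 10 μM), each concentration run six times. Cell number per line set to give an absorbance of 0.5–1.2 at […]. IC50 from a nonlinear sigmoidal dose–response fit. Values are means of at least three independent experiments.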

[3] = AUC (0 to infinity) in Sprague-Dawley rat at 5 mg/kg, iv by LC/MS analysis; assay type: ADME, organism-based; design: time infinity, dose 5 mg/kg, route intravenous; details: plasma
How it was run: (§2)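 Male Sprague-Dawley rats (180−220 g), n = 4 per route, single iv dose 5 mg/kg or oral gavage 25 mg/kg. Vehicle was 2% DMSO, 4% EtOH, 4% castor oil, 90% H2O. Orbital sinus blood was taken from 2 min to 72 h into heparinized tubes. Plasma levels were measured by LC/MS with propranolol internal standard and analysed by pharmacokinetic modelling.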

[4] = Antiproliferative activity against human H1299 cells expressing wild-type EGFR after 72 hrs by MTS assay; assay type: cell-based; details: NCI-H1299, 72 h; how it was run: as §1
NCI-H1975 [5] = assay: Effect on ERK protein level in human NCI-H1975 cells at 3 to 330 nM after 2 hrs by Western blotting analysis; assay type: functional, cell-based
How it was run: (§3)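 H1975 cells were grown 24 h, then treated for 2 h with DMSO or 3–330 nM compound. Lysates were sonicated, run on SDS-PAGE, blotted to PVDF, blocked in 5% BSA/TBST, and probed for phospho/total EGFR (pY1068), Akt and Erk1/2 (pT202/pY204) with peroxidase secondary antibodies. Blots are representative of three experiments.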

NCI-H1975 [6] = assay: Effect on EGFR protein level in human NCI-H1975 cells at 3 to 330 nM after 2 hrs by Western blotting analysis; assay type: functional, cell-based; how it was run: as §3
Mus musculus [7] = assay: Toxicity in SCID nude mouse xenografted with human NCI-H1975 cells assessed as body weight loss at 10 to 30 mg/kg, po qd after 14 days relative to vehicle-treated control; assay type: organism-based; design: dose 10-30 mg/kg, route oral; details: in vivo, 336 h
How it was run: (§4)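 SCID mice (6 weeks) were given H1975 cells subcutaneously in the right flank at 2 × 10^6 per mouse. At 200−300 mm3, n = 5 per group were randomized to daily oral vehicle or compound at 10 or 30 mg/kg for 14 days. Vehicle: 1% DMSO, 5% EtOH, 15% castor oil, 79% H2O. Tumors (W²·L/2) and body weight were measured every other day; TGI was calculated against vehicle controls.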

[8] = Oral bioavailability in Sprague-Dawley rat at 25 mg/kg by LC/MS analysis; assay type: ADME, organism-based; details: in vivo; how it was run: as §2
NCI-H1975 [9] = assay: Antitumor activity against human NCI-H1975 cells xenografted in po dosed SCID nude mouse assessed as tumor growth inhibition administered qd after 14 days; assay type: functional, organism-based; how it was run: as §4
NCI-H1975 [10] = assay: Antitumor activity against human NCI-H1975 cells xenografted in SCID nude mouse assessed as tumor growth inhibition at 10 mg/kg, po qd after 14 days; assay type: functional; details: NCI-H1975, 336 h, read-out: TGI; how it was run: as §4
[11] = target: Epidermal growth factor receptor (Homo sapiens, UniProt P00533, T790M); assay: Inhibition of EGFR T790M mutant (unknown origin); assay type: protein assay
[12] = Thermodynamic aqueous solubility of the compound in PBS buffer at pH 6.8 after 24 hrs by HPLC analysis; assay type: physicochemical; details: PBS buffer, pH 6.8; read-out: Therm_solubility
How it was run: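 Compound was shaken in aqueous buffer at pH 6.8 for 24 h at ambient temperature; dissolved concentration was measured by HPLC.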

[13] = Clearance in Sprague-Dawley rat at 5 mg/kg, iv by LC/MS analysis; assay type: ADME, organism-based; design: dose 5 mg/kg, route intravenous; details: in vivo; how it was run: as §2
[14] = test system: Epidermal growth factor receptor (Homo sapiens), P00533 [L858R,T790M]; details: NCI-H1975, 110 nM
[15] = Antiproliferative activity against human HL7702 cells after 72 hrs by MTS assay; assay type: cell-based; details: L02, 72 h
[16] = AUC (0 to infinity) in Sprague-Dawley rat at 25 mg/kg, po by LC/MS analysis; assay type: ADME, organism-based; design: dose 25 mg/kg, route oral, time infinity; details: plasma; how it was run: as §2
[17] = Cmax in Sprague-Dawley rat at 25 mg/kg, po by LC/MS analysis; assay type: ADME, organism-based; design: dose 25 mg/kg, route oral; details: in vivo; how it was run: as §2
[18] = target: Proto-oncogene tyrosine-protein kinase Src (Homo sapiens) (UniProt P12931); assay: Binding affinity to SRC (unknown origin)
[19] = Clearance in Sprague-Dawley rat at 25 mg/kg, po by LC/MS analysis; assay type: ADME, organism-based; design: dose 25 mg/kg, route oral; details: in vivo; how it was run: as §2
[20] = target: Mast/stem cell growth factor receptor Kit (Homo sapiens) (UniProt P10721); assay: Binding affinity to KIT (unknown origin)
[21] = target: Epithelial discoidin domain-containing receptor 1 (Homo sapiens) (UniProt Q08345); assay: Binding affinity to DDR1 (unknown origin)
[22] = target: Proto-oncogene tyrosine-protein kinase receptor Ret (Homo sapiens) (UniProt P07949); assay: Binding affinity to RET (unknown origin)
[23] = target: Platelet-derived growth factor receptor beta (Homo sapiens) (UniProt P09619); assay: Binding affinity to PDGFRbeta (unknown origin)
NCI-H1975 [24] = assay: Effect on AKT protein level in human NCI-H1975 cells at 3 to 330 nM after 2 hrs by Western blotting analysis; assay type: functional, cell-based; how it was run: as §3
NCI-H1975 [25] = assay: Antiproliferative activity against human NCI-H1975 cells expressing EGFR L858R/T790M double mutant after 72 hrs by MTS assay; assay type: functional, cell-based; details: NCI-H1975, 72 h
NCI-H1975 [26] = assay: Antitumor activity against human NCI-H1975 cells xenografted in SCID nude mouse assessed as tumor growth inhibition at 30 mg/kg, po qd after 14 days; assay type: functional; details: NCI-H1975, 336 h, read-out: TGI; how it was run: as §4
[27] = target: Epidermal growth factor receptor (Homo sapiens, UniProt P00533, L858R/T790M); assay: Inhibition of EGFR L858R/T790M double mutant (unknown origin) after 1.5 hrs by FRET-based Z'-Lyte assay; assay type: protein assay
Mus musculus [28] = assay: Toxicity in SCID nude mouse xenografted with human NCI-H1975 cells assessed as mortality at 10 to 30 mg/kg, po qd after 14 days; assay type: organism-based; design: dose 10-30 mg/kg, route oral; details: in vivo, 336 h
How it was run: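 SCID mice (six weeks old) implanted subcutaneously in the right flank with H1975 cells (2 × 10⁶/mouse). Once tumours averaged 200−300 mm³, animals were randomized (n = 5 per group) and given vehicle or drug orally once daily for 14 days. Vehicle: 1% DMSO, 5% EtOH, 15% castor oil, 79% H₂O, at 0.1 mL/20 g. Mice were watched for morbidity, and body weight was recorded every other day.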

[29] = target: Tyrosine-protein kinase BTK (Homo sapiens) (UniProt Q06187); assay: Binding affinity to BTK (unknown origin)
Tyrosine-protein kinase BTK (Homo sapiens), sequence (Q06187 whole entry): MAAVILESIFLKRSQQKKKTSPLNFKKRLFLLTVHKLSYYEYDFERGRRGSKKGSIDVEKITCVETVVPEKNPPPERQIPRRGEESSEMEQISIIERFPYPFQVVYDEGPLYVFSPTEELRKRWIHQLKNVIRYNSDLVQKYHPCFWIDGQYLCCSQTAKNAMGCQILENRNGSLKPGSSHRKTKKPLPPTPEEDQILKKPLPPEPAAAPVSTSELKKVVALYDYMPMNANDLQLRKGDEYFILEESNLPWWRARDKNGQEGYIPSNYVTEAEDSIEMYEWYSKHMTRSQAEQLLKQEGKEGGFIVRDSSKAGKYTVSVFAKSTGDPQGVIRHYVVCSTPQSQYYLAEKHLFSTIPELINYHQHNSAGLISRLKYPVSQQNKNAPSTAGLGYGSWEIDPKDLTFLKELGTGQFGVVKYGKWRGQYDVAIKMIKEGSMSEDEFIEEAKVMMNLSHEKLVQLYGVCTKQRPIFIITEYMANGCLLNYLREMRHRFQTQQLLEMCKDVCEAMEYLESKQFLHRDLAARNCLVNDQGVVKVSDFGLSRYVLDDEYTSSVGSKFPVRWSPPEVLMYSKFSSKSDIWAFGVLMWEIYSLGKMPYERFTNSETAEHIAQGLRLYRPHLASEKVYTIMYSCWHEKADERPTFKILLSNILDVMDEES

Proto-oncogene tyrosine-protein kinase Src (Homo sapiens), sequence (P12931 2-536 limits assumed): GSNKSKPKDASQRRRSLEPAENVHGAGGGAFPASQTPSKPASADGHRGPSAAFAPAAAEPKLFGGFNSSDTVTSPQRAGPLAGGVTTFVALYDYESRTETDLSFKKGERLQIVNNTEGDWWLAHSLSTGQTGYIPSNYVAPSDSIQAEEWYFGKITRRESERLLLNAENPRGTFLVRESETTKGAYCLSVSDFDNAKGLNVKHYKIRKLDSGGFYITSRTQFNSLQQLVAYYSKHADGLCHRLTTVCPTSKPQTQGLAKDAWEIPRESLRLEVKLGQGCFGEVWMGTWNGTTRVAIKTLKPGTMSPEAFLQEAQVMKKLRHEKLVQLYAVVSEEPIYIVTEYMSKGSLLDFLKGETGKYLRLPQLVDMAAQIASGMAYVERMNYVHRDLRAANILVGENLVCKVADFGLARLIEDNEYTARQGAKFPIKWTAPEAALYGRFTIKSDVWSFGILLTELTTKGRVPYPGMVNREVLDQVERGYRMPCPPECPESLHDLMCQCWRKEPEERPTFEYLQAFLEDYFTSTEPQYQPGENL
Epidermal growth factor receptor (Homo sapiens), P00533 [L858R,T790M], sequence (P00533 whole entry T790M/L858R, looked up): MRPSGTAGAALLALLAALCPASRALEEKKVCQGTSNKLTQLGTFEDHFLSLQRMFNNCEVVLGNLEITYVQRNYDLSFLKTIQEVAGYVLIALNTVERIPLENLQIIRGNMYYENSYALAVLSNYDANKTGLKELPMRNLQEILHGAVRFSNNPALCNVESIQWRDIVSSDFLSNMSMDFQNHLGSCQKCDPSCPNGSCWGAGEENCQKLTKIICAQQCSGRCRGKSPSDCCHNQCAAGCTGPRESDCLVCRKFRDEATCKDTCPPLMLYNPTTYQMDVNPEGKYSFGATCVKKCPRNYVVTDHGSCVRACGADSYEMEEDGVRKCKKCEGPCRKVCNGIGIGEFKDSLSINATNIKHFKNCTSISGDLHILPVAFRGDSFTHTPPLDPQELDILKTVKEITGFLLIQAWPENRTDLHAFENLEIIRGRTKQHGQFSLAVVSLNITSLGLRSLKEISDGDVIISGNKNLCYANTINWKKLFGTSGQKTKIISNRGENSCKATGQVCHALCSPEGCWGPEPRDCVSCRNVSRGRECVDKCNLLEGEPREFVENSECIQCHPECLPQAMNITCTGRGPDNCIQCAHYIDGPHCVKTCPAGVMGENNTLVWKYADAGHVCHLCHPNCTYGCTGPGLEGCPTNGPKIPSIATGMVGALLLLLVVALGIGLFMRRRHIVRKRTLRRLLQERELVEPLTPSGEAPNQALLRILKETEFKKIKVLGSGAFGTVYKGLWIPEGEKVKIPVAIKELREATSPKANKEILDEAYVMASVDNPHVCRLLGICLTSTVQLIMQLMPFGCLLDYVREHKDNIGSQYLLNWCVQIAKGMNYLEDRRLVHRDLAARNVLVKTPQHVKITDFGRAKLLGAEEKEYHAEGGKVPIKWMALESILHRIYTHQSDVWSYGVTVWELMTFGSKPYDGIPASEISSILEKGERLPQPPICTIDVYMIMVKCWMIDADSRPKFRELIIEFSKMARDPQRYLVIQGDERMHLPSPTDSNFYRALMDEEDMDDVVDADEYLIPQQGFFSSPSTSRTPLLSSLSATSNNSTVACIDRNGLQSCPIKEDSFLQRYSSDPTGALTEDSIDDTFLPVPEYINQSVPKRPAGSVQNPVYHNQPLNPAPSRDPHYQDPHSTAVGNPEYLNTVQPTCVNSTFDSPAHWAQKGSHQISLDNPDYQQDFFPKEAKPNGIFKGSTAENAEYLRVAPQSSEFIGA
Epidermal growth factor receptor (Homo sapiens, UniProt P00533, L858R/T790M), sequence (P00533 25-1210 T790M/L858R limits assumed): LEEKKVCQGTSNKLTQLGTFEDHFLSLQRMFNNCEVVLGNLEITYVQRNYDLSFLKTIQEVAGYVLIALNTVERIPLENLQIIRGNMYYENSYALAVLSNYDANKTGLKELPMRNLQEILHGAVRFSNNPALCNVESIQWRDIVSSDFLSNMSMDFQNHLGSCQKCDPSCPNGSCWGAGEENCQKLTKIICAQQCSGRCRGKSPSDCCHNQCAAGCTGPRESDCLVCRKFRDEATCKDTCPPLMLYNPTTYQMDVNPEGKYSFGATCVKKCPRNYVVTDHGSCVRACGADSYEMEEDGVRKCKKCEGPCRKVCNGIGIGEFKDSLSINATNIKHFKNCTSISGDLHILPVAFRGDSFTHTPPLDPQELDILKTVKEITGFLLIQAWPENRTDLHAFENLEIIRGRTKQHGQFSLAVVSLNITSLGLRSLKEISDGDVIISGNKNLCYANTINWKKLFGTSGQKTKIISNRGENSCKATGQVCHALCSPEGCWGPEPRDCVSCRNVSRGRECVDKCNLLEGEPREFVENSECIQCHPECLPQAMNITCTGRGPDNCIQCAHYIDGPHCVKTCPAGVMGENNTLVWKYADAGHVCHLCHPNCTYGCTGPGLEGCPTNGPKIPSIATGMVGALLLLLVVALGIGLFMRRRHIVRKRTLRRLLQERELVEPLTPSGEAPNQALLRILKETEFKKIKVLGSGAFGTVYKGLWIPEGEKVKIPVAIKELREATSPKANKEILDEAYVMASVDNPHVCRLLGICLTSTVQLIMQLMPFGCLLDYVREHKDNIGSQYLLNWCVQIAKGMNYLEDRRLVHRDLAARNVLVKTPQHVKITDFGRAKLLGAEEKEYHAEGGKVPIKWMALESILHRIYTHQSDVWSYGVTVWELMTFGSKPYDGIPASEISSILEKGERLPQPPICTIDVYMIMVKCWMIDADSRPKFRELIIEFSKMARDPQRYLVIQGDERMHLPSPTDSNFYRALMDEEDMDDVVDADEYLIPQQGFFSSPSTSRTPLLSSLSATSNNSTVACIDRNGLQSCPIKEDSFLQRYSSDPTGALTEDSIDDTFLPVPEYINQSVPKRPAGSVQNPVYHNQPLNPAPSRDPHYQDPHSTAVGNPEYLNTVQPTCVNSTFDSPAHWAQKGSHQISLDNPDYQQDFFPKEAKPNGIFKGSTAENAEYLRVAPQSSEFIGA
Mast/stem cell growth factor receptor Kit (Homo sapiens), sequence (P10721 whole entry, the tested form may be a part): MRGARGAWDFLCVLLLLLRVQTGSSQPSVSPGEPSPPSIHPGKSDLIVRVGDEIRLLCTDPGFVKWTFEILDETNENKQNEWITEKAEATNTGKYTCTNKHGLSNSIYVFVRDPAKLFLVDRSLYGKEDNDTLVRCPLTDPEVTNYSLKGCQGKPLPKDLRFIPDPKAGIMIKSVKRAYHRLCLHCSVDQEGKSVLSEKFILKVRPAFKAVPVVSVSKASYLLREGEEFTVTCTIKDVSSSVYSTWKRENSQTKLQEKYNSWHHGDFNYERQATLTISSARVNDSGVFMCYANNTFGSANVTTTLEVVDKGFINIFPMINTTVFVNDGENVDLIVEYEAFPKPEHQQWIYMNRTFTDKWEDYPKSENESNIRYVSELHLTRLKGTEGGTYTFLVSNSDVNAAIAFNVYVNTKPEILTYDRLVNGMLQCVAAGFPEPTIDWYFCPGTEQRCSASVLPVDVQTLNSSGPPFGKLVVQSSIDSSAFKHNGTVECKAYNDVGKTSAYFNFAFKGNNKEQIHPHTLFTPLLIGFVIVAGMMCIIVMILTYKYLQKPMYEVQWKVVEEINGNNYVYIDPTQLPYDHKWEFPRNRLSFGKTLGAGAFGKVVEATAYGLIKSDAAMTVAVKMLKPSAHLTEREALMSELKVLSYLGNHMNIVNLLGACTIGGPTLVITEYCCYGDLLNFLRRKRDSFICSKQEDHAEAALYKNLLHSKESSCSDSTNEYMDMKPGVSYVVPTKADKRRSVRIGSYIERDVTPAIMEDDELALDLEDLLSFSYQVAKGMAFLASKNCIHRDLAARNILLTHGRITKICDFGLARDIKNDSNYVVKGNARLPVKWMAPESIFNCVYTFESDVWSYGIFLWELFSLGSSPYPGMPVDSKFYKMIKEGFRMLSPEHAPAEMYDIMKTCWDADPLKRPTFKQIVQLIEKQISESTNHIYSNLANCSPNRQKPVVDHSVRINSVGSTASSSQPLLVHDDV

C=CC(=O)N1CC[C@H](N2C(=O)N(c3ccccc3)Cc3cnc(Nc4ccc(N5CCN(C)CC5)c(C)c4)nc32)C1
IC50 [1]: 3 nM
IC50 [2]: 4000 nM
AUC(0-inf) [3]: 1640 ng·h/mL
IC50 [4]: 5100 nM
Activity (NCI-H1975 [5]): inactive
Activity (NCI-H1975 [6]): inactive
Activity (Mus musculus [7]): < 5%
bioavailability [8]: 30%
TGI (NCI-H1975 [9]): Dose-dependent effect
inhibition in vivo at 10 mg/kg (NCI-H1975 [10]): 35.4%
IC50 [11]: 10 nM
solubility thermodynamic at 24 h [12]: 1270 µg/mL (≈ 2290 µM)
clearance [13]: 51.7 mL/min/kg
inhibition [14]: Active
IC50 [15]: > 10000 nM
AUC(0-inf) [16]: 2490 ng·h/mL
Cmax [17]: 1040 ng/mL
Activity [18]: Active
CL/F [19]: 167 mL/min/kg
Activity [20]: Active
Activity [21]: Active
Activity [22]: Active
Activity [23]: Active
Activity (NCI-H1975 [24]): inactive
IC50 (NCI-H1975 [25]): 47 nM
inhibition in vivo at 30 mg/kg (NCI-H1975 [26]): 56.8%
IC50 [27]: 9.2 nM
Activity (Mus musculus [28]): Non-toxic
Activity [29]: Active
